Measurements collected from several papers.
Lines come from different studies, so protocols differ.
EGFR: Epidermal growth factor receptor (EGFR, Homo sapiens, UniProt P00533)
EGFR L858R: Epidermal growth factor receptor (EGFR, Homo sapiens, UniProt P00533, L858R)
EGFR del746-750: Epidermal growth factor receptor (EGFR, Homo sapiens, UniProt P00533, del746-750)
EGFR G719C: Epidermal growth factor receptor (EGFR, Homo sapiens, UniProt P00533, G719C)

SMILES | target | test | conditions | measurement | result
CNC(=O)c1ccccc1Nc1nc(Nc2ccc(CO)cc2)ncc1Cl | EGFR | enzyme activity, inhibitor, radiometric | 1 µM | remaining activity | 7.68%
C1=C/COCc2cc(ccc2OCCN2CCCC2)Nc2nccc(n2)-c2cccc(c2)COC/1 | Epidermal growth factor receptor (EGFR, Homo sapiens, UniProt P00533, A750P/del747-749) | binding | 0.1 µM | remaining binding | 67%
C=CC(=O)N1CCC([C@@H]2CCNc3c(C(N)=O)c(-c4ccc(Oc5ccccc5)cc4)nn32)CC1 | Epidermal growth factor receptor (EGFR, Homo sapiens, UniProt P00533, G719S) | cell-free assay | 1 µM | inhibition | 95%
C#Cc1cnc(Nc2ccnc(CO)c2)nc1Nc1ccccc1S(C)(=O)=NC#N (stereo not drawn) | EGFR L858R | cell-free assay | 1 µM | remaining signal | 63%
CC#CC(=O)N1CCC[C@H]1c1nc(-c2ccc(C(=O)Nc3ccccn3)cc2)c2c(N)nccn12 | EGFR del746-750 | enzyme activity, inhibitor | 1 µM | inhibition | 0%
CN1CCN(C(=O)c2ccc(NC(=O)Nc3ccc(N(C)c4ccnc(Nc5ccc(CS(C)(=O)=O)cc5)n4)cc3)cc2)CC1 | EGFR G719C | binding | 1 µM | remaining binding | 95%
COc1ccc2oc(-c3ccc4nc(N)oc4c3)c/c(=N\c3ccccc3NC(=O)CCN)c2c1 | Epidermal growth factor receptor (EGFR, Homo sapiens, UniProt P00533, T790M) | cell-free assay | 1 µM | remaining signal | 99%
CO[C@@H]1[C@H](N(C)C(=O)c2ccccc2)C[C@H]2O[C@]1(C)n1c3ccccc3c3c4c(c5c6ccccc6n2c5c31)C(=O)NC4 | Epidermal growth factor receptor (EGFR, Homo sapiens, UniProt P00533, del747-752/P753S) | enzyme activity, inhibitor | 1 µM | inhibition | 10%
C[C@H]1CC[C@H](n2c3cnccc3c3cnc(Nc4ccc5c(n4)CCN(C(=O)CO)C5)nc32)CC1 | EGFR del746-750 | cell-free assay | 1 µM | remaining signal | 84%
CS(=O)(=O)c1ccccc1Nc1nc(Nc2ccnc(CO)c2)ncc1Cl | EGFR | enzyme activity, inhibitor, radiometric | 1 µM | remaining activity | 94.8%
Cc1ccc(NC(=O)c2ccnc(C(F)(F)F)c2)cc1-c1cc(OCCO)nc(N2CCOCC2)c1 | EGFR G719C | binding | 1 µM | remaining binding | 97%
C#Cc1cnc(Nc2ccc(CO)nc2)nc1Nc1ccccc1S(C)(=O)=NC#N (stereo not drawn) | EGFR | enzyme activity, inhibitor, radiometric | 1 µM | remaining activity | 75.6%
N#Cc1ccc(NC(=O)Nc2ccccc2)cc1 | EGFR L858R | cell-free assay, competition with immobilised ligand | 25 µM | remaining binding | 75%
CS(=O)(=NC#N)c1ccccc1Nc1nc(Nc2ccc(CO)nc2)ncc1Cl (stereo not drawn) | EGFR | enzyme activity, inhibitor, radiometric | 1 µM | remaining activity | 98.3%
COc1ccc2[nH]c3c4[nH]c5ccc(OC)cc5c4c4c(c3c2c1)C(=O)NC4=O | Epidermal growth factor receptor (EGFR, Homo sapiens, UniProt P00533, del752-759) | binding | 1 µM | remaining binding | 68%
